According to ChEMBL document CHEMBL3120102, “Structure-based design, synthesis and biological evaluation of novel anthra[1,2-d]imidazole-6,11-dione homologues as potential antitumor agents” (2013):

What was measured:
A498 = test: Cytotoxicity against human A498 cells assessed as cell growth at 10 uM after 48 hrs by SRB assay; format: functional; settings: A498, 48 h, read-out: Activity
NCI-H522 = test: Cytotoxicity against human NCI-H522 cells assessed as cell growth at 10 uM after 48 hrs by SRB assay; format: functional; settings: NCI-H522, 48 h, read-out: Activity
Method in brief: (§1)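 First stage of the NCI 60 human tumour cell line screen: a single dose is tested against every line. Cell growth is read as cellular protein by sulforhodamine B colorimetry after 48 h of drug exposure, with reference to a time-zero control and to untreated plates.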

HCT-116 = test: Cytotoxicity against human HCT116 cells assessed as cell growth at 10 uM after 48 hrs by SRB assay; format: functional; settings: HCT-116, 48 h, read-out: Activity
[1] = Cytotoxicity against human NCI-ADR-RES cells assessed as cell growth at 10 uM after 48 hrs by SRB assay; format: functional; settings: read-out: Activity; method in brief: as §1
MOLT-4 = test: Cytotoxicity against human MOLT4 cells assessed as cell growth at 10 uM after 48 hrs by SRB assay; format: functional; settings: MOLT-4, 48 h, read-out: Activity; method in brief: as §1
CCRF-CEM [2] = test: Cytotoxicity against human CCRF-CEM cells assessed as growth inhibition after 48 hrs by SRB assay; format: functional
Method in brief: (§2)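 NCI 60-cell-line five-dose screen at […]. Drug exposure was 48 h, followed by sulforhodamine B protein staining. GI50, TGI and LC50 were calculated against a time-zero control and untreated plates, with dose–response curves plotted from log10 concentration.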

[3] = biological target: Telomerase reverse transcriptase (Homo sapiens) (UniProt O14746); test: Inhibition of human tert transcriptional activity assessed as SEAP activity at 100 uM after 24 hrs by SEAP reporter assay; set-up: scale not given: the % may be the effect or the level left
Method in brief: (§3)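 Reporter assay for hTERT transcriptional activity using secreted alkaline phosphatase. About 2 × 10³ cells per well were grown for 24 h at 37 °C, then given fresh medium. Buffer was added to the medium: 2 M diethanolamine, 1 mM MgCl2 and 20 mM L-homoarginine. p-Nitrophenyl phosphate was added to 12 mM final. The rate of absorbance increase was read at 405 nm.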

[4] = Cytotoxicity against human UACC257 cells assessed as cell growth at 10 uM after 48 hrs by SRB assay; format: functional; settings: UACC-257, 48 h, read-out: Activity
Method in brief: (§4)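 First stage of the NCI 60 human tumour cell line screen, with each compound tested at a single dose of 10. Cellular protein measured by sulforhodamine B colorimetry after 48 h drug exposure. Growth is calculated against a time-zero cell control and against plates not exposed to drug.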

SN12C = test: Cytotoxicity against human SN12C cells assessed as cell growth at 10 uM after 48 hrs by SRB assay; format: functional; settings: read-out: Activity; method in brief: as §1
[5] = biological target: Telomerase reverse transcriptase (Homo sapiens) (UniProt O14746); test: Inhibition of human tert transcriptional activity assessed as SEAP activity at 1 uM after 24 hrs by SEAP reporter assay; set-up: scale not given: the % may be the effect or the level left; method in brief: as §3
UACC-62 = test: Cytotoxicity against human UACC62 cells assessed as cell growth at 10 uM after 48 hrs by SRB assay; format: functional; settings: UACC-62, 48 h, read-out: Activity; method in brief: as §4
TK-10 = test: Cytotoxicity against human TK10 cells assessed as cell growth at 10 uM after 48 hrs by SRB assay; format: functional; settings: TK-10, 48 h, read-out: Activity; method in brief: as §4
[6] = Cytotoxicity against human H1299 cells assessed as cell viability at 1 uM after 48 hrs by MTT assay; format: functional; settings: NCI-H1299, 48 h, read-out: Activity
Method in brief: (§5)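 About 2×10³ H1299 cells per well were grown for 24 h at 37 °C in 5% CO2. Compound was dissolved in DMSO immediately before use, diluted in complete medium and left on cells for 48 h. MTT was then added for 4 h at 37 °C, followed by SDS/DMF lysis buffer for 16 h at 37 °C. Absorbance was read at 550 nm.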

DU-145 = test: Cytotoxicity against human DU145 cells assessed as cell growth at 10 uM after 48 hrs by SRB assay; format: functional; settings: DU-145, 48 h, read-out: Activity
Method in brief: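 NCI 60-cell-line screen, first stage: compound at a single dose of […] (unit as printed) for 48 h. Cellular protein was measured by sulforhodamine B colorimetry. Growth was determined using a time-zero cell control and plates not exposed to drug.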

[7] = Cytotoxicity against human OVCAR5 cells assessed as cell growth at 10 uM after 48 hrs by SRB assay; format: functional; settings: OVCAR-5, 48 h, read-out: Activity; method in brief: as §1
SK-MEL-2 = test: Cytotoxicity against human SK-MEL-2 cells assessed as cell growth at 10 uM after 48 hrs by SRB assay; format: functional; settings: SK-MEL-2, 48 h, read-out: Activity; method in brief: as §1
[8] = Cytotoxicity against human OVCAR4 cells assessed as cell growth at 10 uM after 48 hrs by SRB assay; format: functional; settings: OVCAR-4, 48 h, read-out: Activity; method in brief: as §1
[9] = Cytotoxicity against human H1299 cells assessed as cell viability at 10 uM after 48 hrs by MTT assay; format: functional; settings: NCI-H1299, 48 h, read-out: Activity; method in brief: as §5
[10] = Cytotoxicity against human H1299 cells assessed as cell viability at 100 uM after 48 hrs by MTT assay; format: functional; settings: NCI-H1299, 48 h, read-out: Activity; method in brief: as §5
KM12 = test: Cytotoxicity against human KM12 cells assessed as growth inhibition after 48 hrs by SRB assay; format: functional; settings: for GI50 / TGI / CC50: KM12, 48 h; for CC50: read-out: LC50 (the source's name); method in brief: as §2
OVCAR-8 = test: Cytotoxicity against human OVCAR8 cells assessed as cell growth at 10 uM after 48 hrs by SRB assay; format: functional; settings: OVCAR-8, 48 h, read-out: Activity; method in brief: as §1
PC-3 = test: Cytotoxicity against human PC3 cells assessed as cell growth at 10 uM after 48 hrs by SRB assay; format: functional; settings: PC-3, 48 h, read-out: Activity; method in brief: as §1
[11] = Cytotoxicity against human UO31 cells assessed as cell growth at 10 uM after 48 hrs by SRB assay; format: functional; settings: UO-31, 48 h, read-out: Activity; method in brief: as §4
SF-295 = test: Cytotoxicity against human SF295 cells assessed as cell growth at 10 uM after 48 hrs by SRB assay; format: functional; settings: SF-295, 48 h, read-out: Activity; method in brief: as §1
NCI-H23 = test: Cytotoxicity against human NCI-H23 cells assessed as cell growth at 10 uM after 48 hrs by SRB assay; format: functional; settings: NCI-H23, 48 h, read-out: Activity; method in brief: as §1
SF-268 = test: Cytotoxicity against human SF268 cells assessed as cell growth at 10 uM after 48 hrs by SRB assay; format: functional; settings: SF-268, 48 h, read-out: Activity; method in brief: as §1
IGROV-1 = test: Cytotoxicity against human IGROV1 cells assessed as cell growth at 10 uM after 48 hrs by SRB assay; format: functional; settings: IGROV-1, 48 h, read-out: Activity
CCRF-CEM [12] = test: Cytotoxicity against human CCRF-CEM cells assessed as cell growth at 10 uM after 48 hrs by SRB assay; format: functional; settings: read-out: Activity
HCT-15 = test: Cytotoxicity against human HCT15 cells assessed as growth inhibition after 48 hrs by SRB assay; format: functional; method in brief: as §2

Telomerase reverse transcriptase (Homo sapiens), sequence (O14746 whole entry): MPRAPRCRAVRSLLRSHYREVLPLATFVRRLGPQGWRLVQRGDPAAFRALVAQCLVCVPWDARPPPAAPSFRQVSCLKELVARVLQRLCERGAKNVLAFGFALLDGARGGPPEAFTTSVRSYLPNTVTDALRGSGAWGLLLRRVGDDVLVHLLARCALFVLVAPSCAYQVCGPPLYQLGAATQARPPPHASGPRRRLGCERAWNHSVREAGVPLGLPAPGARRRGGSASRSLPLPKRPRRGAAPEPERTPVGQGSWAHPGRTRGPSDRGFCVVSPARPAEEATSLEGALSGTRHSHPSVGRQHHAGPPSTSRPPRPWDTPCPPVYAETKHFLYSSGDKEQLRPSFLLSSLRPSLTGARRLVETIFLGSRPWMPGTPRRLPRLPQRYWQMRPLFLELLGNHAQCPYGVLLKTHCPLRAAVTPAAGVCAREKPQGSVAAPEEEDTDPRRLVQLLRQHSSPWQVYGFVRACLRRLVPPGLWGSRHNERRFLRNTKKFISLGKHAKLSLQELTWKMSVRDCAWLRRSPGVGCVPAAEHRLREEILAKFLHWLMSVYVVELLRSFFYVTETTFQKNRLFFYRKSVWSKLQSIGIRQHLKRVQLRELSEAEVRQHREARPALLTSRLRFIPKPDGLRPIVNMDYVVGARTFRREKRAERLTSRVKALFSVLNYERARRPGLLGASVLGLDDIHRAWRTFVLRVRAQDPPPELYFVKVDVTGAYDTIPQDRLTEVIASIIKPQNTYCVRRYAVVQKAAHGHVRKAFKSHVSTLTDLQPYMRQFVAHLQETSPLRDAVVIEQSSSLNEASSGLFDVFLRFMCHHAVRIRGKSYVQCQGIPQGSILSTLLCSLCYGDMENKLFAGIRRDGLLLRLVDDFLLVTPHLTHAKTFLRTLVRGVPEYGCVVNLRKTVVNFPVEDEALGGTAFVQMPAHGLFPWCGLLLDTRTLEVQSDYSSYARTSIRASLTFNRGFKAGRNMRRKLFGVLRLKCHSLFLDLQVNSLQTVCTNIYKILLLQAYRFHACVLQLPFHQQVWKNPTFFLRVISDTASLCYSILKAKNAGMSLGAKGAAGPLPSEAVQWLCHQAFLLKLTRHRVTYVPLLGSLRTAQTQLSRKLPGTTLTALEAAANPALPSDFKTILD

Row | Structure (SMILES) | growth at 10 µM (A498) | growth at 10 µM (NCI-H522) | growth at 10 µM (HCT-116) | growth at 10 µM [1] | growth at 10 µM (MOLT-4) | GI50 (CCRF-CEM [2]) | TGI (CCRF-CEM [2]) | growth inhibition (GI) (CCRF-CEM [2]) | Activity [3] | growth at 10 µM [4] | growth at 10 µM (SN12C) | Activity [5] | growth at 10 µM (UACC-62) | growth at 10 µM (TK-10) | viability at 1 µM [6] | growth at 10 µM (DU-145) | growth at 10 µM [7] | growth at 10 µM (SK-MEL-2) | growth at 10 µM [8] | viability at 10 µM [9] | other results
1 | CN(C)CCCSc1nc2ccc3c(c2[nH]1)C(=O)c1ccccc1C3=O | 76.2% | 69.3% | 27.6% | 54.3% | -2.9% | 1.29 µM | 4.36 µM | Dose-dependent effect | 15% | 114% | 37.7% | 100% | 75.4% | 31.7% | 108% | 36.4% | 87.9% | 80% | 29.7% | 79% | viability at 100 µM [10]: 22%; growth inhibition (GI) (KM12): Dose-dependent effect; GI50 (KM12): 1.96 µM; TGI (KM12): 7.24 µM; CC50 (KM12): 27.4 µM; growth at 10 µM (OVCAR-8): 61.9%; growth at 10 µM (PC-3): 36.7%; growth at 10 µM [11]: 25.5%; growth at 10 µM (SF-295): 76%; growth at 10 µM (NCI-H23): 53.8%; growth at 10 µM (SF-268): 53.1%; growth at 10 µM (IGROV-1): 30.9%; growth at 10 µM (CCRF-CEM [12]): 8.49%; growth inhibition (GI) (HCT-15): Dose-dependent effect; GI50 (HCT-15; HCT-15, 48 h): 0.68 µM; TGI (HCT-15; HCT-15, 48 h): 15 µM
2 | CCSc1nc2ccc3c(c2[nH]1)C(=O)c1ccccc1C3=O | 75.5% | 78.6% | 68.8% | 85.7% | 101% | 3.66 µM | > 100 µM | Dose-dependent effect | 17% | 112% | 67.9% | 100% | 47.6% | 74.1% | 109% | 64.5% | 85.4% | 81.7% | 55% | 127% | LC50 (CCRF-CEM [2]): > 100 µM; viability at 100 µM [10]: 73%; growth inhibition (GI) (KM12): Dose-dependent effect; GI50 (KM12): 8.43 µM; TGI (KM12): > 100 µM; CC50 (KM12): > 100 µM; growth at 10 µM (OVCAR-8): 96.8%; growth at 10 µM (PC-3): 53.8%; growth at 10 µM [11]: 49.2%; growth at 10 µM (SF-295): 101%; growth at 10 µM (NCI-H23): 87.4%; growth at 10 µM (SF-268): 75.7%; growth at 10 µM (IGROV-1): 73.4%; growth at 10 µM (CCRF-CEM [12]): 36.9%; growth inhibition (GI) (HCT-15): Dose-dependent effect; GI50 (HCT-15; HCT-15, 48 h): 3.52 µM; LC50 (concentration killing 50% of cells) (HCT-15; HCT-15, 48 h): > 100 µM; TGI (HCT-15; HCT-15, 48 h): > 100 µM
